“Also recorded” adds a separate entry of the source.
Assays:
[1] = system: virulent Type I RH strain of T. gondii that expresses luciferase; assay: In vivo efficacy against acute toxoplasmosis in mice; design: species or system Toxoplasma gondii; settings: 5 mg/kg orally for 5 days; for luminescence from infection: at day 13 / prior to euthanasia; for survival of infected mice: CF-1 mice, 4 per group
[2] = system: human cyt bc1; settings: cited from earlier work
[3] = system: S. cerevisiae cyt bc1; settings: cited from earlier work
[4] = system: T. gondii RH strain with T222P substitution in the cyt b Qi site; assay: T. gondii T222P strain proliferation assay; format: cell-based, Toxoplasma gondii
In short: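 Compounds were DMSO-diluted (≤0.5% final) over human foreskin fibroblast monolayers. Wild-type or Thr222Pro RH tachyzoites (4000/well) expressing gfp and β-galactosidase were added; the mutant came from chemical mutagenesis plus selection. After 72 h at 37°C, 5% CO2, cells were lysed and chlorophenol red β-galactopyranoside added for 4 h, read spectrophotometrically. Each run ≥3 times in quadruplicate. Resistance is the T222P/wild-type EC50 ratio.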

[5] = system: RH strain of T. gondii expressing β-galactosidase (wild type cyt b); assay: 72h T. gondii tachyzoite proliferation assay; format: cell-based; settings: Toxoplasma gondii, read-out: T. gondii EC50
[6] = system: Dd2 P. falciparum strain; assay: 72h P. falciparum blood stage proliferation assay; format: cell-based; settings: Plasmodium falciparum, DD2, 72 h, read-out: Dd2 EC50 (P. falciparum)
In short: (§1)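 Dd2 or I22L clone (I22L selected from Dd2 under quinolone pressure) blood stages in 2-fold dilution series, in triplicate. Final hematocrit 2% (v/v), starting parasitemia 0.2%. Incubated 72 h at 37°C under 5% CO2/5% O2/90% N2. SYBR Green I dye-detergent added for 1 h at room temperature in the dark, then fluorescence read. EC50 is the mean of ≥3 experiments. […]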

[7] = system: P. falciparum Dd2 strain with I22L substitution in cytochrome b; assay: P. falciparum I22L strain proliferation assay; format: cell-based, Plasmodium falciparum
In short: as §1

[8] = system: N. caninum; settings: 10mg/kg dose; cited from earlier work
[9] = rats, orally at 5 mk/kg; cited from earlier work
[10] = cited from earlier work
[11] = system: Plasmodium; settings: single dose of 1 mg/kg; cited from earlier work

O=C1C(O)=C([C@H]2CC[C@H](c3ccc(Cl)cc3)CC2)C(=O)c2ccccc21 [ATV, Atovaquone, reference compound]
T. gondii DNA in brain (quantitative real-time PCR) [1]: developed both systemic and brain infection | T. gondii DNA in spleen (quantitative real-time PCR) [1]: developed both systemic and brain infection | luminescence from infection [1]: detectable in the 2 surviving mice | activity against human cyt bc1 [2]: has activity

Cc1[nH]c2ccccc2c(=O)c1-c1ccc(Oc2ccc(OC(F)(F)F)cc2)cc1 [Compound 1B]
activity against human cyt bc1 [2]: has activity | activity against yeast (S. cerevisiae) cyt bc1 [3]: has activity

COc1ccc2c(=O)c(-c3ccc(Oc4ccc(OC(F)(F)F)cc4)cc3)c(C)[nH]c2c1 [Compound 2B]
resistance caused by T222P substitution in T. gondii [4]: causes resistance | activity against human cyt bc1 [2]: do not inhibit | activity against yeast (S. cerevisiae) cyt bc1 [3]: do not inhibit

CCCCCCCCCCCc1c(C)[nH]c2cc(OC)ccc2c1=O [Compound 2C, 7-methoxy-2-methyl-3-undecylquinolin-4(1H)-one]
EC50 [5]: 0.37 nM | EC50 [6]: 1.8 nM

COc1cc2[nH]c(C)c(-c3ccc(Oc4ccc(OC(F)(F)F)cc4)cc3)c(=O)c2cc1F [Compound 3B]
T. gondii DNA in brain (quantitative real-time PCR) [1]: evidence of brain infection by PCR that was similar to controls | luminescence from infection [1]: 3 of 4 mice did not have luminescence | T. gondii DNA in brain (quantitative real-time PCR) ([1]; listed as ELQ-316): had T. gondii infection in brain tissue | T. gondii DNA in spleen (quantitative real-time PCR) ([1]; listed as ELQ-316): not detected above the limits of detection in the spleen of 3 of 4 mice | resistance caused by T222P substitution in T. gondii [4]: causes resistance | activity against human cyt bc1 [2]: do not inhibit | activity against yeast (S. cerevisiae) cyt bc1 [3]: do not inhibit

COc1cc2[nH]c(C)c(-c3ccc(Oc4ccc(OC(F)(F)F)cc4)cc3)c(=O)c2cc1Cl [Compound 4B]
resistance caused by T222P substitution in T. gondii [4]: causes resistance | activity against human cyt bc1 [2]: do not inhibit | activity against yeast (S. cerevisiae) cyt bc1 [3]: do not inhibit | resistance caused by I22L substitution in P. falciparum [7]: causes resistance

Cc1[nH]c2cc(F)cc(F)c2c(=O)c1-c1ccc(Oc2ccc(OC(F)(F)F)cc2)cc1 [Compound 8B]
efficacy against N. caninum infection [8]: effective in reducing infection | maximum concentration [9]: 71.2 ng/mL | toxicity in general cell assays and in vivo efficacy studies [10]: toxicity was not observed | efficacy in a mouse model of malaria [11]: curative | T. gondii DNA in brain (quantitative real-time PCR) [1]: not detected | T. gondii DNA in spleen (quantitative real-time PCR) [1]: not detected | survival of infected mice [1]: survived until day 32; also recorded: all mice survived | survival of infected mice ([1]; listed as ELQ-400): alive at the completion of the experiment | T. gondii DNA in brain (quantitative real-time PCR) ([1]; listed as ELQ-400): did not have infection detectable by PCR | T. gondii DNA in spleen (quantitative real-time PCR) ([1]; listed as ELQ-400): none of the mice | activity against human cyt bc1 [2]: has activity | site of inhibition in S. cerevisiae cyt b [3]: inhibit both the Qo and Qi site

Reference: article PMC6884402 (ACS infectious diseases, 2018)
